TDP2 absorb – human TDP2 enzyme inhibitors, primary screen, biochemical, epi absorbance, recombinant enzyme. AID 720702, 2013. T5PNP hydrolysis, p-nitrophenol absorbance 415 nm. inhibition, % at 12.8 µM. hit rate 0.34% among 370,000;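 active = inhibition above the mean of all tested compounds plus 3 SD, set per campaign, cut at about 25% in these data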;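 note: 0% = DMSO with enzyme and 100% = buffer with substrate but no TDP2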
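Test system: human TDP2 enzyme; Input: 120 nM TDP2 per well; Buffer or medium: Mg2+-containing Tris-HCl buffer, pH 7.5; Reagent: 5 mM T5PNP; Dosing: 12.8 µM single point, 1% DMSO; Incubation: reaction 2 h, 37 °C; Detection: p-Nitrophenol epi absorbance; Read-out: % inhibition relative to enzyme-containing and enzyme-free wells; Replicates: single well per compound.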
DDE Tn7 FP inh – inhibitors of Tn7 peptide binding to fibrin DD(E), primary screen, biochemical, fluorescence polarization, human fibrin, Tn7 probe. hit rate 0.13% among 370,000. FP displacement of FITC-Tn7 peptide from fibrin DD(E); 0% = median of compound wells per plate. inhibition, % at 8.3 µM. AID 720508, 2013;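 active = inhibition above the mean of compounds falling within the control limits plus 3 SD of them, cut at about 14% in these data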;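 note: 0% = plate median of compound wells and 100% = 10 µM Aha-Tn7 peptide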
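assay system = human clot-derived fibrin DD(E) complex | quantity = Fibrin-DD(E) at 2 µM final | timing = 10 min preincubation, 3 h with tracer, room temperature | signal = fluorescence polarization | measure = percent inhibition | benchmarks = high control wells with 10 µM unlabelled Aha-Tn7 peptide (full inhibition) | replicates = singlicate testing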
LEDGF integ inh – blockers of LEDGF/p75-dependent integrase strand transfer – biochemical, TR-FRET, high throughput, primary screen. TR-FRET IN-LEDGF/p75 DNA integration, Eu/Cy5. inhibition, % at 3.7 µM. hit rate 0.64% among 370,000. AID 743269, 2014;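 active = inhibition above the screen-wide mean plus 3 SD, cut at about 13% in these data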;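 note: signal is the Cy5 over europium emission ratio at 671 and 618 nm; 0% = plate median of compound wells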
MBD2 inh – inhibitors of MBD2 binding to methylated DNA, primary screen, biochemical, TR-FRET, DNA-binding domain, human | MBD2 binding to methylated oligonucleotide | inhibition, % at 4.4 µM | hit rate 0.31% among 370,000; in the data active = inhibition above about 13%
UHRF1 MBD2 ctr – UHRF1 methylated DNA binding inhibitors, primary screen, counter-screen for MBD2 inhibitor project, biochemical, TR-FRET, human UHRF1, single concentration. E3 ubiquitin-protein ligase UHRF1 (Homo sapiens), Q96T88. inhibition, % at 4.4 µM. UHRF1 binding to methylated oligo. hit rate 0.75% among 370,000. AID 687016, 2013; in the data active = inhibition above about 21%;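 note: UHRF1 SRA domain binding a hemimethylated CpG hairpin DNA probe; 0% = median of test compound wells and 100% = reference inhibitor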
Target sequence (Q96T88 whole entry, looked up, the tested form may be a part): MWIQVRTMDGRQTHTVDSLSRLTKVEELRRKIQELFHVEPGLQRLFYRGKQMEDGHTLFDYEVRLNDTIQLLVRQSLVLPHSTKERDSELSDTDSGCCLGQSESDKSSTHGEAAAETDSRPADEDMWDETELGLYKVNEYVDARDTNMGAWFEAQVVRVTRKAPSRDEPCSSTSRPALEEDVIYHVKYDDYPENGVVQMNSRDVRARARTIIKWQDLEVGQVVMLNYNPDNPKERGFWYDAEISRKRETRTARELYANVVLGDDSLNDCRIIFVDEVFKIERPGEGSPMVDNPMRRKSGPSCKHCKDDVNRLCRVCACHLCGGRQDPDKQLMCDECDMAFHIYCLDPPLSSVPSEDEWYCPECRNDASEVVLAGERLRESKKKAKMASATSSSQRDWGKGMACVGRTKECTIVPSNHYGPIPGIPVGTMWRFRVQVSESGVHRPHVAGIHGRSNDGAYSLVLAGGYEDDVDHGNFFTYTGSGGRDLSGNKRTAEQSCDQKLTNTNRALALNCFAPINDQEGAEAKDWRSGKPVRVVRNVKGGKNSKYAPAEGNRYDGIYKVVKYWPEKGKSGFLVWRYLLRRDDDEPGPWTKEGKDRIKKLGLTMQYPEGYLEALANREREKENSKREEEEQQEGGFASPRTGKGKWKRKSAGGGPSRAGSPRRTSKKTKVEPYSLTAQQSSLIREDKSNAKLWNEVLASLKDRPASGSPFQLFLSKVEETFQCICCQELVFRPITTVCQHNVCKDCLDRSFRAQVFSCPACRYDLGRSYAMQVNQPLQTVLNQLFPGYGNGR
DDE Tn6 FP inh – inhibitors of Tn6 peptide binding to fibrin DD(E), primary screen, biochemical, fluorescence polarization, human fibrin, Tn6 probe. Fibrinogen beta chain (Homo sapiens), P02675. Fibrin DD(E) TRITC-Tn6 fluorescence polarization displacement. inhibition, % at 8.3 µM. hit rate 0.21% among 370,000;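 active = inhibition above a per-campaign cutoff: mean of compounds within control limits plus 3 SD, cut at about 15% in these data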;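 note: 0% = median of all compound wells on the plate and 100% = blocking peptide control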
Numbers without * were called inactive. This is a sample that favours compounds with a hit; in the whole collection about 1.9% have one here.

SMILES	TDP2 absorb	DDE Tn7 FP inh	LEDGF integ inh	MBD2 inh	UHRF1 MBD2 ctr	DDE Tn6 FP inh
CN(C)CCCN(C(=O)c1ccco1)c1nc(-c2ccc(Cl)cc2)cs1	-1.5	3.3	3.4	0.3	81.3*	-4.2
COC(=O)[C@]12C[C@H](CC(=O)NCC3CCCCC3)C(=O)N(Cc3ccc4c(c3)OCO4)C1=C[C@H](C(C)(C)C)O[C@@H]2C	1.8	2.7	-2.4	6.1	22.6*	3.9
CCOC(=O)N1Cc2cc3ccccc3nc2C1	-0.5	-5.2	6.2	-1.9	-6.0	1.8
O=C(Nc1ccc2c(c1)OCCO2)c1ccc2ccccc2n1	-4.5	5.0	-2.0	-6.1	22.0*	-6.3
Cc1ccc(-n2c(SCc3cccc(F)c3)nnc2-c2cccc(C)c2)cc1	-7.7	-1.0	1.0	2.4	0.1	-8.6
CN(C(=O)c1ccc(C#N)cc1)c1nnc(-c2ccccn2)s1	3.1	5.1	2.1	-0.5	-1.0	-2.7
Cc1cc(C)c2nc3sc(C(=O)N4CCOCC4)c(N)c3cc2c1	11.9	2.3	-1.3	-5.7	36.6*	4.4
COc1ccc(-c2nc3cc([N+](=O)[O-])ccc3o2)cc1	6.0	-5.1	3.2	-3.9	20.9*	0.3
O=C(O)CCN(Cc1ccccc1)S(=O)(=O)c1ccccc1Cl	9.0	-5.4	1.3	6.6	21.6*	-6.4
O=C(CSc1nnc(-c2cccnc2)n1-c1ccc(Cl)cc1)Nc1cccc2ccccc12	-1.4	3.6	-5.3	3.9	-0.8	-0.8
CCOc1cc(N2CCC(O)CC2)ccc1Nc1ncc2c(n1)N(C)c1ccccc1C(=O)N2C	-13.0	2.2	-2.0	-3.2	4.4	0.6
C[C@@]12C(=O)N(CC3CC3)CC(=O)N1[C@H](C1CC1)[C@@H]1C(=O)N(c3ccccc3)C(=O)[C@@H]12	5.0	-6.6	-0.9	-2.7	39.3*	-6.5
Cc1cccc(C)c1NC(=O)COc1ccc2c(C)c(Cc3ccccc3)c(=O)oc2c1C	5.7	-5.4	-2.1	1.9	63.6*	-0.4
COc1cccc2c1[C@H](/C=C/c1ccccc1)[C@@H]([C@H](O)CO)OC2	3.0	2.5	-2.2	2.2	-1.4	-6.1
Fc1ccc(N2CCN(C3=Nc4cccc5cccc3c45)CC2)cc1	-7.4	-6.0	0.5	2.1	13.6	-3.1
CCOc1ccc2nc(N3C(=O)C(O)=C(C(=O)c4ccco4)C3c3ccco3)sc2c1 (centres undefined)	-20.7	-4.4	17.9*	-3.8	6.7	1.8
CN(C)c1ccc(N=Nc2ccc(C(=O)O)cc2)cc1	10.5	3.0	2.5	-0.4	29.4*	0.1
COc1ccccc1-c1ocnc1C(=O)Nc1ccc(N2CCOCC2)cc1N1CCOCC1	-8.5	2.5	-0.8	-5.0	73.8*	5.2
Cc1ccc2c(c1)N(CCC(=O)NC1CCCCC1)C(=O)CO2	6.8	-10.4	1.3	1.4	21.7*	-1.0
CCN(CC)C(=O)CSc1nnc(-c2ccc(C(C)(C)C)cc2)n1-c1ccc(Cl)cc1	2.1	3.5	-5.5	0.4	0.1	-0.1
CC(C)n1c(SCC(=O)NC2CCCCC2)nnc1-c1ccco1	-8.5	-7.7	3.5	-5.2	43.1*	-4.4
C=C1C2(C(=O)NCc3ccco3)CCC(C2)C1(C)C (centres undefined)	-4.2	-2.6	9.7	3.5	21.7*	6.2
Cc1ccccc1OCCCN1CCC(C(O)(c2ccccc2)c2ccccc2)CC1	-6.3	5.0	3.8	-7.0	-0.1	1.3
CC(C)(C)[C@@H]1C=C(C(=O)NC2CC2)O[C@H](OCc2ccc(CO)cc2)C1	0.5	-2.9	0.3	6.7	37.2*	4.3
C[C@H](CO)N1C[C@H](C)[C@H](CN(C)C(=O)Nc2ccc(F)cc2)Oc2ncc(Br)cc2C1=O	-3.5	2.9	2.2	1.5	-1.7	-4.7
SMILES	TDP2 absorb	DDE Tn7 FP inh	LEDGF integ inh	MBD2 inh	UHRF1 MBD2 ctr	DDE Tn6 FP inh
CCOc1cccc(CNc2ccc(O)cc2)c1OCc1ccc(Cl)cc1Cl	-2.8	0.2	10.2	-6.5	-3.3	27.9*
Cc1ccc(N2C(=O)CC(Sc3ncn[nH]3)C2=O)cc1C (centres undefined)	-4.4	-1.0	3.0	1.4	22.3*	-5.8
COC(=O)[C@]12C[C@H](CC(=O)NCc3ccc(OC)c(OC)c3)C(=O)N(CCc3ccc(OC)c(OC)c3)C1=C[C@H](C1CCCC1)O[C@@H]2C	-1.0	-1.6	6.9	-6.7	-3.6	4.2
Cc1ccc(S(=O)(=O)/N=C2\C=C(NS(=O)(=O)c3ccccc3)C(=O)c3ccccc32)c(C)c1	3.4	8.3	1.7	-16.7	-2.3	3.8
COc1ccc(C(=O)Nc2ccc3c(c2)nc(CN2CCCC2)n3C)cc1	7.6	7.7	-1.0	0.9	34.4*	4.2
CCCCOCC1CN(CCCC)S(=O)(=O)c2c(Oc3ccc(SC)c(C)c3)cccc2O1 (centres undefined)	-1.3	-4.3	0.9	7.0	14.8	0.1
COc1ccc(-c2noc(C3CCCN(C(=O)Nc4ccc(C)c(F)c4)C3)n2)cc1 (centres undefined)	-4.4	-7.8	-4.5	0.1	1.1	2.5
COC(=O)[C@]12C[C@H](CC(=O)NCC3CCCCC3)C(=O)N(CCc3ccc(OC)c(OC)c3)C1=C[C@H](C1CCCC1)O[C@@H]2C	-0.4	-1.4	-1.6	2.6	-4.1	-3.2
CCC1(CC)NC(=O)N(CC(=O)OCn2nnc3ccccc3c2=O)C1=O	-1.3	3.0	1.0	8.9	21.2*	0.4
CCOC(=O)CC[C@H]1CC[C@]2(CCCN(C3CCCCC3)C2)O1	0.0	-3.5	-0.7	-3.4	2.8	1.3
Cn1nc(Cc2n[nH]c(=S)n2C)c2ccccc2c1=O	0.8	4.8	-4.8	0.5	56.1*	5.6
CSc1nc(-c2ccc(Cl)cc2)nn1S(=O)(=O)c1ccccc1	-22.0	-2.4	3.5	7.7	21.4*	-2.1
Cc1ccc(-c2nc3ncccn3c2NC(=O)Nc2ccc(OC(F)(F)F)cc2)cc1	8.7	0.6	0.8	1.7	-3.8	-9.4
CCc1cc(=O)oc2cc(C)c(CN3CCCCC3)c(O)c12	8.5	12.9	13.0	5.9	7.4	3.7
CCOC(=O)c1csc(N)n1	-7.0	-7.0	3.8	-0.3	2.2	-7.9

Screens (PubChem BioAssay)
